What was measured:
Assay type in all cases: functional
SK-MEL-2 = test: Growth inhibition of human SK-MEL-2 cells at 10 uM after 48 hrs by coulter counter method; conditions: SK-MEL-2, 48 h, read-out: GI
How it was run: (§1)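 Single high-dose NCI 60-cell-line panel screen across nine tumor subpanels. Test solutions (0.2 mL) were added in duplicate to wells holding 1.8 mL of culture at 6 × 10⁴ cells/mL. Controls got PBS and DMSO at identical dilutions. Incubation was 48 h at 37 °C in humidified 5% CO₂. Cells were diluted 10-fold in saline, Coulter-counted and dilution-corrected. Results were expressed as percent growth inhibition versus control.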

CAKI-1 = test: Growth inhibition of human Caki1 cells at 10 uM after 48 hrs by coulter counter method; conditions: CAKI-1, 48 h, read-out: GI; how it was run: as §1
KM12 = test: Growth inhibition of human KM12 cells at 10 uM after 48 hrs by coulter counter method; conditions: KM12, 48 h, read-out: GI; how it was run: as §1
MCF7 = test: Growth inhibition of human MCF7 cells at 10 uM after 48 hrs by coulter counter method; conditions: MCF7, 48 h, read-out: GI; how it was run: as §1
T47D = test: Growth inhibition of human T47D cells at 10 uM after 48 hrs by coulter counter method; conditions: read-out: GI; how it was run: as §1
BT-549 = test: Growth inhibition of human BT549 cells at 10 uM after 48 hrs by coulter counter method; conditions: BT-549, 48 h, read-out: GI; how it was run: as §1
UO-31 = test: Growth inhibition of human UO31 cells at 10 uM after 48 hrs by coulter counter method; conditions: UO-31, 48 h, read-out: GI; how it was run: as §1
SNB-75 = test: Growth inhibition of human SNB75 cells at 10 uM after 48 hrs by coulter counter method; conditions: SNB-75, 48 h, read-out: GI; how it was run: as §1
MDA-MB-468 = test: Growth inhibition of human MDA-MB-468 cells at 10 uM after 48 hrs by coulter counter method; conditions: MDA-MB-468, 48 h, read-out: GI; how it was run: as §1
SK-MEL-28 = test: Growth inhibition of human SK-MEL-28 cells at 10 uM after 48 hrs by coulter counter method; conditions: SK-MEL-28, 48 h, read-out: GI; how it was run: as §1
HT-29 = test: Growth inhibition of human HT-29 cells at 10 uM after 48 hrs by coulter counter method; conditions: HT-29, 48 h, read-out: GI; how it was run: as §1
CCRF-CEM = test: Growth inhibition of human CCRF-CEM cells at 10 uM after 48 hrs by coulter counter method; conditions: read-out: GI; how it was run: as §1
SN12C = test: Growth inhibition of human SN12C cells at 10 uM after 48 hrs by coulter counter method; conditions: read-out: GI; how it was run: as §1
HL-60(TB) = test: Growth inhibition of human HL-60(TB) cells at 10 uM after 48 hrs by coulter counter method; conditions: HL-60, 48 h, read-out: GI
How it was run: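 Part of the NCI 60-cell-line single-high-dose panel. Cells were seeded at 6 × 10⁴ cells/mL with test solution in duplicate wells, alongside PBS/DMSO controls at identical dilutions. Plates were held 48 h at 37 °C in a humidified 5% CO₂ incubator. Cells were then diluted 10-fold in saline and counted by Coulter counter, with counts corrected for dilution. Results are percent growth of treated cells, reported as GI %.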

SF-268 = test: Growth inhibition of human SF268 cells at 10 uM after 48 hrs by coulter counter method; conditions: SF-268, 48 h, read-out: GI; how it was run: as §1
HCT-116 = test: Growth inhibition of human HCT116 cells at 10 uM after 48 hrs by coulter counter method; conditions: HCT-116, 48 h, read-out: GI; how it was run: as §1
PC-3 = test: Growth inhibition of human PC3 cells at 10 uM after 48 hrs by coulter counter method; conditions: PC-3, 48 h, read-out: GI; how it was run: as §1
NCI-H226 = test: Growth inhibition of human NCI-H226 cells at 10 uM after 48 hrs by coulter counter method; conditions: NCI-H226, 48 h, read-out: GI; how it was run: as §1
COLO 205 = test: Growth inhibition of human COLO205 cells at 10 uM after 48 hrs by coulter counter method; conditions: COLO 205, 48 h, read-out: GI; how it was run: as §1
MDA-MB-231 = test: Growth inhibition of human MDA-MB-231 cells at 10 uM after 48 hrs by coulter counter method; conditions: MDA-MB-231, 48 h, read-out: GI; how it was run: as §1
U-251 = test: Growth inhibition of human U251 cells at 10 uM after 48 hrs by coulter counter method; conditions: U-251, 48 h, read-out: GI; how it was run: as §1
SK-OV-3 = test: Growth inhibition of human SKOV3 cells at 10 uM after 48 hrs by coulter counter method; conditions: SK-OV-3, 48 h, read-out: GI; how it was run: as §1
NCI-H522 = test: Growth inhibition of human NCI-H522 cells at 10 uM after 48 hrs by coulter counter method; conditions: NCI-H522, 48 h, read-out: GI; how it was run: as §1
K562 = test: Growth inhibition of human K562 cells at 10 uM after 48 hrs by coulter counter method; conditions: K562, 48 h, read-out: GI; how it was run: as §1
SF-539 = test: Growth inhibition of human SF539 cells at 10 uM after 48 hrs by coulter counter method; conditions: SF-539, 48 h, read-out: GI; how it was run: as §1
M14 = test: Growth inhibition of human M14 cells at 10 uM after 48 hrs by coulter counter method; conditions: M14, 48 h, read-out: GI; how it was run: as §1
OVCAR-8 = test: Growth inhibition of human OVCAR8 cells at 10 uM after 48 hrs by coulter counter method; conditions: OVCAR-8, 48 h, read-out: GI; how it was run: as §1
UACC-62 = test: Growth inhibition of human UACC62 cells at 10 uM after 48 hrs by coulter counter method; conditions: UACC-62, 48 h, read-out: GI; how it was run: as §1
OVCAR-4 = test: Growth inhibition of human OVCAR4 cells at 10 uM after 48 hrs by coulter counter method; conditions: OVCAR-4, 48 h, read-out: GI; how it was run: as §1
786-0 = test: Growth inhibition of human 786-0 cells at 10 uM after 48 hrs by coulter counter method; conditions: 786-0, 48 h, read-out: GI; how it was run: as §1
A549 = test: Growth inhibition of human A549 cells at 10 uM after 48 hrs by coulter counter method; conditions: A549, 48 h, read-out: GI; how it was run: as §1
[1] = Growth inhibition of human Hs 578T cells at 10 uM after 48 hrs by coulter counter method; conditions: read-out: GI; how it was run: as §1
HOP-92 = test: Growth inhibition of human HOP92 cells at 10 uM after 48 hrs by coulter counter method; conditions: HOP-92, 48 h, read-out: GI; how it was run: as §1
NCI-H23 = test: Growth inhibition of human NCI-H23 cells at 10 uM after 48 hrs by coulter counter method; conditions: NCI-H23, 48 h, read-out: GI; how it was run: as §1
MOLT-4 = test: Growth inhibition of human MOLT4 cells at 10 uM after 48 hrs by coulter counter method; conditions: MOLT-4, 48 h, read-out: GI; how it was run: as §1
IGROV-1 = test: Growth inhibition of human IGROV1 cells at 10 uM after 48 hrs by coulter counter method; conditions: IGROV-1, 48 h, read-out: GI; how it was run: as §1

Row | SMILES | inhibition of growth at 10 µM (SK-MEL-2) | inhibition of growth at 10 µM (CAKI-1) | inhibition of growth at 10 µM (KM12) | inhibition of growth at 10 µM (MCF7) | inhibition of growth at 10 µM (T47D) | inhibition of growth at 10 µM (BT-549) | inhibition of growth at 10 µM (UO-31) | inhibition of growth at 10 µM (SNB-75) | inhibition of growth at 10 µM (MDA-MB-468) | inhibition of growth at 10 µM (SK-MEL-28) | inhibition of growth at 10 µM (HT-29) | inhibition of growth at 10 µM (SN12C) | inhibition of growth at 10 µM (HL-60(TB)) | inhibition of growth at 10 µM (SF-268) | inhibition of growth at 10 µM (HCT-116) | inhibition of growth at 10 µM (PC-3) | inhibition of growth at 10 µM (NCI-H226) | inhibition of growth at 10 µM (MDA-MB-231) | inhibition of growth at 10 µM (U-251) | inhibition of growth at 10 µM (SK-OV-3) | further results
1 | CCn1c(-n2ccnc2)nc2ccccc2c1=O | 30% | 46.3% | 30% | 30% | 30% | 30% | 30% | 30% | 30% | 30% | 30% | 30% | 30% | 30% | 30% | 30% | 30% | 30% | 30% | 30% | inhibition of growth at 10 µM (CCRF-CEM): 30%; inhibition of growth at 10 µM (COLO 205): 30%; inhibition of growth at 10 µM (NCI-H522): 30%; inhibition of growth at 10 µM (K562): 37.9%; inhibition of growth at 10 µM (SF-539): 30%; inhibition of growth at 10 µM (M14): 30%; inhibition of growth at 10 µM (OVCAR-8): 30%; inhibition of growth at 10 µM (UACC-62): 30%; inhibition of growth at 10 µM (OVCAR-4): 30%; inhibition of growth at 10 µM (786-0): 30%; inhibition of growth at 10 µM (A549): 30%; inhibition of growth at 10 µM [1]: 30%; inhibition of growth at 10 µM (HOP-92): 30%; inhibition of growth at 10 µM (NCI-H23): 30%
2 | O=c1c2ccccc2nc(-n2ccnc2)n1-c1ccccc1 | 30% | 30% | 30% | 30% | 30% | 30% | 30% | 30% | 30% | 30% | 30% | 30% | 30% | 30% | 30% | 30% | 30% | 30% | 30% | 30% | inhibition of growth at 10 µM (CCRF-CEM): 30%; inhibition of growth at 10 µM (MOLT-4): 30%; inhibition of growth at 10 µM (NCI-H522): 30%; inhibition of growth at 10 µM (K562): 30%; inhibition of growth at 10 µM (SF-539): 30%; inhibition of growth at 10 µM (M14): 30%; inhibition of growth at 10 µM (OVCAR-8): 30%; inhibition of growth at 10 µM (UACC-62): 30%; inhibition of growth at 10 µM (OVCAR-4): 30%; inhibition of growth at 10 µM (786-0): 30%; inhibition of growth at 10 µM (A549): 30%; inhibition of growth at 10 µM [1]: 30%; inhibition of growth at 10 µM (HOP-92): 76.6%; inhibition of growth at 10 µM (NCI-H23): 30%
3 | O=c1c2ccccc2nc(-n2ccnc2)n1-c1ccc(Cl)cc1 | 30% | 30% | 30% | 30% | 39% | 30% | 30% | 30% | 30% | 30% | 30% | 30% | 30% | 30% | 30% | 40.3% | 30% | 30% | 30% | 30% | inhibition of growth at 10 µM (IGROV-1): 30%; inhibition of growth at 10 µM (MOLT-4): 47.7%; inhibition of growth at 10 µM (COLO 205): 30%; inhibition of growth at 10 µM (NCI-H522): 30%; inhibition of growth at 10 µM (K562): 37.1%; inhibition of growth at 10 µM (SF-539): 30%; inhibition of growth at 10 µM (M14): 30%; inhibition of growth at 10 µM (OVCAR-8): 30%; inhibition of growth at 10 µM (UACC-62): 30%; inhibition of growth at 10 µM (OVCAR-4): 30%; inhibition of growth at 10 µM (786-0): 30%; inhibition of growth at 10 µM (A549): 30%; inhibition of growth at 10 µM [1]: 30%; inhibition of growth at 10 µM (HOP-92): 30%; inhibition of growth at 10 µM (NCI-H23): 30%
4 | COc1ccc(-n2c(-n3ccnc3)nc3ccccc3c2=O)cc1 | 30% | 30% | 30% | 30% | 30% | 30% | 30% | 30% | 30% | 30% | 30% | 30% | 30% | 30% | 30% | 30% | 30% | 30% | 30% | 30% | inhibition of growth at 10 µM (IGROV-1): 30%; inhibition of growth at 10 µM (CCRF-CEM): 30%; inhibition of growth at 10 µM (COLO 205): 30%; inhibition of growth at 10 µM (NCI-H522): 30%; inhibition of growth at 10 µM (K562): 30.8%; inhibition of growth at 10 µM (SF-539): 30%; inhibition of growth at 10 µM (M14): 30%; inhibition of growth at 10 µM (OVCAR-8): 30%; inhibition of growth at 10 µM (UACC-62): 30%; inhibition of growth at 10 µM (OVCAR-4): 30%; inhibition of growth at 10 µM (786-0): 30%; inhibition of growth at 10 µM (A549): 30%; inhibition of growth at 10 µM [1]: 30%; inhibition of growth at 10 µM (NCI-H23): 30%

— ChEMBL document CHEMBL1629431, “Synthesis and antitumor activity of some 2, 3-disubstituted quinazolin-4(3H)-ones and 4, 6- disubstituted- 1, 2, 3, 4-tetrahydroquinazolin-2H-ones” (2010)
